Measurements collected from several papers.
Protocols differ between the studies behind these lines.
Cell line: HepG2
Observed: cell growth or viability

COC1=CC(c2ccco2)=NC1=Cc1ccc(CCCCCCCCCC(C)O)[nH]1 (stereo not shown)  IC50: > 100 µM
COc1ccc2c(c1)c1c(n2CO)CN2CCc3cc(OCc4ccccc4)c(OC)cc3C2C1 (stereo not shown)  viability (10 µM; 24 h): 111%
CC1(C)CC[C@]2(C)CC[C@]3(C)[C@H]4CC=C5[C@@H](CC[C@H](O)C5(C)C)[C@]4(C)CC[C@@]3(C)[C@@H]2C1  IC50 (WST-1): 50.9 µM
COc1ccc2c(c1)c1c(n2CO)CN2CCc3cc(OC)c(OCC(F)(F)F)cc3C2C1 (stereo not shown)  viability (10 µM; 24 h): 96.6%
CC(=O)OC1c2c(ccc3ccc(=O)oc23)OC(C)(C)C1OC(=O)C(C)(O)C(C)O (stereo not shown)  IC50 (WST-1): 24.4 µM
COc1cc2[nH]c(C)c(-c3ccc(Oc4ccc(F)cc4)cc3)c(=O)c2cc1Cl  IC50 (resazurin): > 10 µM
COc1cccc2c1C(=O)c1c(O)c3c(c(O)c1C2=O)C[C@@](O)(C(=O)CO)C[C@@H]3O[C@H]1C[C@H](N)[C@H](O)[C@H](C)O1  viability (MTT; 25 µM; 48 h): 31.4%
CCCCCCn1c(-c2cccc(Cl)c2)n[nH]c1=S  viability (resazurin; 50 µM; 24 h): 92%
CC1=C(C)C(c2ccc[nH]2)=NC1=Cc1ccc(CCCCCCCCCC(C)O)[nH]1 (stereo not shown)  IC50: 9.38 µM
N=C(N)c1ccc(OCCCCCOc2ccc(C(=N)N)cc2)cc1  CC50 (MTS; 24 h): > 20 µM
COc1cc2[nH]c(C)c(-c3ccc(Oc4ccc(C(F)(F)F)cc4)cc3)c(=O)c2cc1Cl  IC50 (resazurin): > 10 µM
COc1ccc2cc3[n+](cc2c1OC)CCc1cc2c(cc1-3)OCO2  viability (10 µM; 24 h): 102%
CC(C)(C)CC(C)(C)Nc1c(-c2cccnc2)nc2ncccn12  viability (MTT; 25 µM; 48 h): 92.5%
COc1ccc(CCN2CCC(Nc3nc4ccccc4n3Cc3ccc(F)cc3)CC2)cc1  viability (resazurin; 10 µM; 24 h): 68%
COc1cc2[nH]c(C)c(-c3ccc(Oc4ccc(F)c(OC(F)(F)F)c4)cc3)c(=O)c2cc1Cl  IC50 (resazurin): > 10 µM
COc1ccc2c(c1)c1c(n2CO)CN2CCc3cc(OC)c(OCc4ccc(F)cc4)cc3C2C1 (stereo not shown)  viability (20 µM; 24 h): 104%
COC1=CC(c2cccn2C)=NC1=Cc1ccc(CCCCCCCCCC(C)O)[nH]1 (stereo not shown)  IC50: > 100 µM
COc1cc2c(cc1OCc1ccccc1F)C1Cc3c(n(CO)c4ccccc34)CN1CC2 (stereo not shown)  viability (5 µM; 24 h): 119%
CNc1cccc2cc(C(=O)NCCc3cccc(C(=O)O)c3)c(=O)[nH]c12  cell death (CCK-8; 10 µM; 48 h): 5.9%
N=C(N/N=C/c1ccccc1)N/N=C/c1ccccc1F  IC50 (resazurin; 24 h): 60 µM
CCc1ccc(C2=NC(=Cc3ccc(CCCCCCCCCC(C)O)[nH]3)C(OC)=C2)[nH]1 (stereo not shown)  IC50: 1.76 µM
COc1cc2[nH]c(C)c(-c3ccc(Oc4ccc(C(F)(F)F)cn4)cc3)c(=O)c2cc1Cl  IC50 (resazurin): > 10 µM
CNc1cccc2cc(C(=O)NCc3ccc(C(=O)O)cc3)c(=O)[nH]c12  cell death (CCK-8; 10 µM; 48 h): 6.1%
Cc1[nH]c2ccccc2c(=O)c1-c1ccc(Oc2ccc(OC(F)(F)F)cc2)nc1  IC50 (resazurin): > 10 µM
CC(=O)O[C@@H]1c2c(ccc3ccc(=O)oc23)OC(C)(C)[C@@H]1OC(=O)C1(C)OC1C (stereo partly shown)  IC50 (WST-1): 20.7 µM
